An excerpt weighted towards active compounds, which were near 1.5% of everything screened.
DAGLB inhibitor – DAGLB lipase inhibitors, primary screen, biochemical, fluorescence, HTS | HEK293T DAGLB membrane lysate, EnzChek fluorogenic substrate | hit rate 0.059% among 340,000 | AID 504411, 2011 | inhibition, % at 5.17 µM | Diacylglycerol lipase-beta (Homo sapiens), Q8NCG7; in the data active = inhibition above about 34%;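 also: 0% = enzyme with vehicle and 100% = wells lacking enzyme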
MT1-MMP act inh – blockers of MT1-MMP proenzyme processing, primary screen, HT1080 RFP-PRO-GFP cells, GFP/RFP fluorescence; Matrix metalloproteinase-14 (Homo sapiens), P50281; GFP/RFP ratio fluorescence, overnight; percent of plate control window, DMSO zero; GFP/RFP ratio change, % at 20 µM; hit rate 0.061% among 360,000; AID 651647, 2012;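 active = GFP/RFP ratio change of at least 30% with cell ATP level not reduced by more than half and red fluorescence within 50% of control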
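system = RFP-PRO-GFP reporter HT1080 cells | dosing = 20 µM single dose, 1% DMSO | timing = overnight cell settling, then overnight compound exposure, 37 °C, 5% CO2 | read-out basis = GFP/RFP fluorescence ratio | controls = DMSO and RFP-L50D-GFP cell wells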
CendR NRP1 mod – modulators of CendR peptide binding to NRP-1, primary screen, biochemical, fluorescence polarization, uHTS. Neuropilin-1 (Homo sapiens), O14786. FAM-RPARPAR peptide binding to NRP-1. inhibition, % at 25 µM. hit rate 0.85% among 360,000;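 active = inhibition or corrected inhibition above about 18%, plus a signal ratio from 0.5 to 1.5, limit read from the data, passing the limit was not always enough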
Fh CTSL1 inh – Fasciola hepatica cathepsin L1 inhibitors, primary screen, counter-screen for PFM18AAP inhibitor project, biochemical, QFRET, fluorogenic peptide substrate. recombinant F. hepatica cathepsin L1, Z-Leu-Arg-MCA fluorescence. inhibition, % at 5.96 µM. hit rate 0.49% among 300,000. AID 1906, 2009;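 active = inhibition above the mean of all tested compounds plus 3 SD, set per screening campaign, cut at about 17% in these data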;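 also: 0% = plate median of test compound wells and 100% = 1 µM Z-Phe-Ala-diazomethylketone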
UCH37 DUB inh – inhibitors of human UCH37 deubiquitinase, primary screen, biochemical, Ub-AMC cleavage, fluorescence | inhibition, % (test concentration not listed) | AID 588478, 2011 | purified proteasome/UCH37 | Ubiquitin carboxyl-terminal hydrolase isozyme L5 (Homo sapiens), Q9Y5K5 | hit rate 0.33% among 330,000;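 active = mean inhibition over replicate wells above about 20%, limit read from the data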;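 also: 0% = compound-free wells with enzyme and 100% = wells lacking proteasome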
Target sequence (Q9Y5K5 whole entry, looked up): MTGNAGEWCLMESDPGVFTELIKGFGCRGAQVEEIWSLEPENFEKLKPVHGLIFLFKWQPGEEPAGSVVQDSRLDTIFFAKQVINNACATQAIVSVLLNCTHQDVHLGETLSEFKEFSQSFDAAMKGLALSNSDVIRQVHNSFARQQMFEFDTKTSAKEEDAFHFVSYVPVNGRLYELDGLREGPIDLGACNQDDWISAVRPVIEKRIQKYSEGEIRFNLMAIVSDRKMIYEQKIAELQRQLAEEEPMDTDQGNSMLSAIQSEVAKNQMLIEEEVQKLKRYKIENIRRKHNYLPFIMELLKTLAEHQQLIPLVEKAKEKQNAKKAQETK
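System: Proteasome-associated human UCH37 deubiquitinase; Input: 0.15 nM proteasome in added enzyme buffer; Also added: Ub-AMC substrate from 1 µM stock; Incubation: 30 min compound-proteasome preincubation then 25 min substrate reaction, room temperature; Detection: fluorescence, ex 355 nm, em 460 nm; Read-out: % inhibition of Ub-AMC cleavage fluorescence; Benchmarks: no-proteasome and no-compound wells.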
Starred values were filed as active, the others as inactive; i = inactive; . = not tested or not shown.

SMILES	DAGLB inhibitor	MT1-MMP act inh	CendR NRP1 mod	Fh CTSL1 inh	UCH37 DUB inh
Cc1cccc(NC(=O)c2cccc(C(=O)Nc3cccc(C)n3)c2)n1	-3	-3	0	3	1
Cc1cc(C)cc(-n2c(=O)c3ccccc3n(CC(=O)NCC3CCCO3)c2=O)c1 (stereo not drawn)	0	0	0	3	-2
CCOC(=O)c1cnc2ccc(C)cc2c1NCCO	0	3	27*	6	2
CCCNC(=O)C1(C)CCN(Cc2cc(C(F)(F)F)ccc2Cl)C1 (stereo not drawn)	.	4	22*	.	.
Cc1cc(C)nc(N(C#N)CC(=O)c2ccccc2)n1	0	5	6	69*	5
CC(=O)Nc1ccc(C2=NN(C)C(=NCc3ccccc3)SC2)cc1	1	5	30*	9	9
O=S(=O)(NN=Cc1ccc(F)cc1)c1ccccc1	.	.	.	.	1
COc1ccc(C=NNc2nc3ccccc3c(=O)[nH]2)cc1	.	.	.	.	6
CC(=O)Nc1ccc(C(=O)NN=Cc2cc(Br)cc(Br)c2O)cc1	.	.	.	.	-4
C=CCC1(CC=C)CCCN1C(=O)c1cc(COc2cccc(OC)c2)on1	-16	3	21*	6	4
Brc1ccc(Sc2cnc3ccccc3n2)cc1	-11	-2	23*	2	1
Cc1n[nH]c(C)c1S(=O)(=O)N1CCC(C(=O)O)CC1	2	11	-1	-3	-3
O=c1cc(N=Cc2coc3cc(Br)ccc3c2=O)[nH]c(=S)[nH]1	.	.	.	.	12
O=C(NN=Cc1ccc2c(c1)OCO2)c1cc(-c2ccco2)nc2ccccc12	.	.	.	.	-64
CC(=NNC(=O)C(C)Nc1cccc(Cl)c1)c1ccc([N+](=O)[O-])cc1 (stereo not drawn)	.	.	.	.	3
Cc1ccc(NN=C(C#N)C(N)=S)c(C)c1	.	.	.	.	8
C=C(C)[C@@H]1CCC2(C(=O)O)CC[C@]3(C)[C@H](CC[C@@H]4[C@@]5(C)CCC(=O)C(C)(C)[C@@H]5CC[C@]43C)[C@@H]12 (stereo partly drawn)	-2	-3	-14	3	1
Cc1ccc(NCC(=O)N/N=C/c2cccc(Oc3ccccc3)c2)cc1	0	-3	41*	3	.
O=C(NCC1CC1)C1Cc2c(-c3ccc(Cl)cc3)ccnc2O1 (stereo not drawn)	.	-1	-6	.	.
CCCNC(=O)c1ccc(N2CCC3(CC2)CC(c2ccccc2)=NO3)c([N+](=O)[O-])c1	9	9	1	-1	-1
Cc1n[nH]c(C)c1S(=O)(=O)N1CCOCC1	-2	4	27*	-2	3
CCc1ccc(/C=C2\SC(=S)N(CCCC(=O)N(CCO)c3ccccc3)C2=O)cc1	9	-11	28*	.	.
COc1ccccc1NS(=O)(=O)c1cc(N/C(=N\S(=O)(=O)c2ccccc2)c2ccc(F)cc2)ccc1Cl	-4	10	34*	2	.
CCCCNC(=S)N1CCN(c2ccc(C(C)=O)cc2)CC1	-1	3	-7	3	7
O=C(NN=Cc1ccc(OC(F)F)cc1OC(F)F)c1cccc(S(=O)(=O)N2CCOCC2)c1	.	.	.	.	1
SMILES	DAGLB inhibitor	MT1-MMP act inh	CendR NRP1 mod	Fh CTSL1 inh	UCH37 DUB inh
CC1(C)CN(O)CCN1O	0	-3	25*	-2	-1
CC1=C(/C=C/C(C)=C/C=C/C(C)=C/CO)C(C)(C)CCC1	-2	1	1	4	78*
CC(=NNC(=O)c1ccccc1O)C1C(=O)c2ccccc2C1=O	.	.	.	.	21*
O=C(Nc1ccccc1Cl)c1cccs1	0	12	26*	1	0
O=C(NN=Cc1ccccc1)c1[nH]ncc1Br	.	.	.	.	4
CCNC(=S)NN=Cc1c(Cl)cccc1Cl	.	.	.	.	5
CCCCN(C)CCNC(=O)c1cc2cc3ccc(OC)cc3nc2o1	3	5	21*	0	i
Cc1cccc(NC(=O)NCc2ccc3c(c2)cc(C)n3C)c1	9	46	14	-3	2
COc1cc(C=NNC(=O)c2cccc(NC(=O)c3ccccc3)c2)ccc1O	.	.	.	.	1
CCCOC(=O)C1=C(C)N(C)C(=O)NC1c1cc2c(cc1Br)OCO2 (stereo not drawn)	0	-2	5	-4	3
COc1cc(C)cc(C(=O)O)c1C1=C(O)c2cccc(O)c2C(=O)C1=O	1	5	28*	2	6
CS(=O)(=O)Cc1cc(Sc2ccccc2)nc(-c2ccncc2)n1	-2	-2	23*	0	5
O=C(N/N=C/c1ccc2c(c1)OCO2)c1cc(-c2ccccc2)nc2ccccc12	-6	1	26*	-5	.
COc1ccc(CCNC(=O)c2nnn(CC(=O)Nc3ccccc3C)c2N)cc1OC	0	-3	28*	1	9
COC(=O)c1cccc(-c2ccc(C=NN3C(=O)C4C5C=CC(C6CC56)C4C3=O)o2)c1 (stereo not drawn)	.	.	.	.	0
Cc1ccc(/C=N/NC(=O)c2nnn(-c3nonc3N)c2C)o1	-2	1	20*	.	.
CC(=NN(Cc1ccccc1)c1ccccc1)c1ccccc1	-9	3	22*	.	.
COc1ccc(NC(=O)CN(C)CC(=O)Nc2cccc(F)c2)cc1Cl	-4	6	28*	0	1
Cc1ccccc1Nc1nc(N)nc(COC(=O)CCS(=O)(=O)c2ccccc2)n1	-2	6	0	-22	0
Brc1ccc(-c2ccc(C=NNc3nc(N4CCOCC4)nc(N4CCOCC4)n3)o2)cc1	.	.	.	.	-39
O=C(c1ccccc1)c1coc2c1C(=O)c1ccccc1C2=O	21	1	13	20*	15
CC(=NO)c1cc(C(C)(C)C)c(O)c(C(C)(C)C)c1	.	.	.	.	2
CC(=NNC(=O)c1cc([N+](=O)[O-])cc([N+](=O)[O-])c1)c1ccco1	.	.	.	.	1
O=C(N/C(=C/c1ccc([N+](=O)[O-])cc1)C(=O)N1CCCC1)c1ccccc1	-2	-1	1	1	8
O=C(/C=C/c1ccccc1)NCC(=O)NN=Cc1ccccc1[N+](=O)[O-]	.	.	.	.	9
CC(=O)Nc1ccc(NC(=O)CC(C)=NNC(=O)COc2cc(C)c(Br)cc2Br)cc1	.	.	.	.	7
O=C(NN=Cc1ccc(CN(Cc2ccc(Cl)cc2)S(=O)(=O)c2ccccc2)o1)C(=O)Nc1ccc(F)cc1	.	.	.	.	-2
O=C(O)c1ccc(Nc2ccc([N+](=O)[O-])c3nonc23)cc1	8	-1	-30	.	24*
